Measured values: ChEMBL document CHEMBL5357022, “Fluorinated Isoindolinone-Based Glucosylceramide Synthase Inhibitors with Low Human Dose Projections” (ACS Med Chem Lett, 2024)

Key:
[1] = MRT in Wistar Han rat at 5 mg/kg, po or 2 mg/kg, iv measured after 24 hrs; assay type: ADME, organism-based; conditions: in vivo
Procedure, shortened: (§1)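 Wistar Han rats were dosed IV at 2 mg/kg in DMSO/PEG400/H2O 20/60/20 at 1 mL/kg, and PO at 5 mg/kg in PEG400/Tween80/H2O 40/10/50 at 2 mL/kg. Sampling ran to a 24 h end point.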

[2] = […] clearance in Beagle dog at 1 mg/kg, po in 30% captisol formulation or 0.5 mg/kg, iv measured after 24 hrs; assay type: ADME, organism-based, Canis lupus familiaris; conditions: in vivo
Procedure, shortened: (§2)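 Beagle dogs were given 0.5 mg/kg IV in DMSO/PEG400/H2O 20/60/20 at 0.5 mL/kg, and 1 mg/kg PO in 30% Captisol at 2 mL/kg. Sampling ran to a 24 h end point.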

[3] = Unbound volume of distribution in Beagle dog at 1 mg/kg, po in 30% captisol formulation or 0.5 mg/kg, iv measured after 24 hrs; assay type: ADME, organism-based, Canis lupus familiaris; conditions: in vivo; procedure, shortened: as §2
[4] = Plasma protein binding in dog assessed as unbound fraction; assay type: ADME, cell-free, Canis lupus familiaris
[5] = Metabolic stability in human hepatocytes assessed as intrinsic clearance; assay type: ADME, cell-based, Hepatocyte; conditions: read-out: CLH
[6] = Unbound brain-to-plasma concentration ratio in rat; assay type: ADME; conditions: read-out: K(p,uu,brain)
[7] = Oral bioavailability in Wistar Han rat at 5 mg/kg measured after 24 hrs; assay type: ADME, organism-based; conditions: in vivo; procedure, shortened: as §1
[8] = Unbound volume of distribution in Wistar Han rat at 5 mg/kg, po or 2 mg/kg, iv measured after 24 hrs; assay type: ADME, organism-based; conditions: in vivo; procedure, shortened: as §1
[9] = MRT in Beagle dog at 1 mg/kg, po in 30% captisol formulation or 0.5 mg/kg, iv measured after 24 hrs; assay type: ADME, organism-based, Canis lupus familiaris; conditions: in vivo; procedure, shortened: as §2
[10] = Plasma protein binding in rat assessed as unbound fraction; assay type: ADME, cell-free
[11] = Intrinsic clearance in Wistar Han rat at 5 mg/kg, po or 2 mg/kg, iv measured after 24 hrs; assay type: ADME, organism-based; conditions: in vivo; procedure, shortened: as §1
[12] = Oral bioavailability in Beagle dog at 1 mg/kg in 30% captisol formulation measured after 24 hrs; assay type: ADME, organism-based, Canis lupus familiaris; conditions: in vivo; procedure, shortened: as §2
[13] = Plasma protein binding in human assessed as unbound fraction; assay type: ADME, cell-free
[14] = Oral bioavailability in Wistar Han rat at 4 mg/kg measured after 24 hrs; assay type: ADME, organism-based; conditions: in vivo
Procedure, shortened: (§3)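 Wistar Han rat PK study with a 24 h end point, using an oral dose of 4 mg/kg.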

[15] = MRT in Wistar Han rat at 4 mg/kg, po measured after 24 hrs; assay type: ADME, organism-based; conditions: in vivo; procedure, shortened: as §3
[16] = Unbound volume of distribution in Wistar Han rat at 4 mg/kg, po measured after 24 hrs; assay type: ADME, organism-based; conditions: in vivo; procedure, shortened: as §3
[17] = Intrinsic clearance in Wistar Han rat at 4 mg/kg, po measured after 24 hrs; assay type: ADME, organism-based; conditions: in vivo; procedure, shortened: as §3
[18] = Clearance in Wistar Han rat at 4 mg/kg, po measured after 24 hrs; assay type: ADME, organism-based; conditions: in vivo; procedure, shortened: as §3
[19] = molecular target: T1, Nuclear receptor subfamily 1 group I member 2 (Homo sapiens, UniProt O75469); assay: Activation of PXR (unknown origin); assay type: toxicity
T1 sequence (O75469 whole entry): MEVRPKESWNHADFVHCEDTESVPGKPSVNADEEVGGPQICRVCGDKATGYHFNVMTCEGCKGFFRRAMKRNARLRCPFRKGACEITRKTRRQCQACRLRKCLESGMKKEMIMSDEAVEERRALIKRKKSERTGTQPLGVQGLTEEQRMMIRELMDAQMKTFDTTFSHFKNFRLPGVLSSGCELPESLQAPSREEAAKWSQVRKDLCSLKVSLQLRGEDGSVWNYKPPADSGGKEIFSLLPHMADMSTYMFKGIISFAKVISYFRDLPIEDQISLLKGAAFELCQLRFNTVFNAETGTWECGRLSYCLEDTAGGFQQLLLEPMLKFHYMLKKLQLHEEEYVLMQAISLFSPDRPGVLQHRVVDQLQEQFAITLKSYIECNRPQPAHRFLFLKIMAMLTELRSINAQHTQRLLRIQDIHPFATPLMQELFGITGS

PXR (NR1I2) = molecular target: T2, PXR (NR1I2) (Homo sapiens, UniProt O75469); assay: Activation of PXR (unknown origin) assessed as maximal efficacy relative to control; assay type: toxicity
T2 sequence (O75469 whole entry): T1 sequence (O75469 whole entry)

[20] = Oral bioavailability in Beagle dog at 1 mg/kg in 10% tween 80 formulation measured after 24 hrs; assay type: ADME, organism-based, Canis lupus familiaris; conditions: in vivo
Procedure, shortened: (§4)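 Beagle dogs were given 0.5 mg/kg IV in DMSO/PEG400/H2O 20/60/20 at 0.5 mL/kg, and 1 mg/kg PO in a 10% Tween 80 formulation. Sampling ran to a 24 h end point.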

[21] = […] clearance in Beagle dog at 1 mg/kg, po in 10% tween 80 formulation or 0.5 mg/kg, iv measured after 24 hrs; assay type: ADME, organism-based, Canis lupus familiaris; conditions: in vivo; procedure, shortened: as §4
[22] = Octanol-water partition coefficient, logD of the compound; assay type: physicochemical
[23] = MRT in Beagle dog at 1 mg/kg, po in 10% tween 80 formulation or 0.5 mg/kg, iv measured after 24 hrs; assay type: ADME, organism-based, Canis lupus familiaris; conditions: in vivo; procedure, shortened: as §4
[24] = Unbound volume of distribution in Beagle dog at 1 mg/kg, po in 10% tween 80 formulation or 0.5 mg/kg, iv measured after 24 hrs; assay type: ADME, organism-based, Canis lupus familiaris; conditions: in vivo; procedure, shortened: as §4
[25] = MRT in rat; assay type: ADME; conditions: in vivo

| SMILES | MRT [1] [h] | CL [2] [mL/min/kg] | Vdu [3] [L/kg] | fraction unbound [4] | CLint scaled [5] [mL/min/kg] | Kp uu [6] | bioavailability [7] [%] | Vdu [8] [L/kg] | MRT [9] [h] | fraction unbound [10] | CL [11] [mL/min/kg] | bioavailability [12] [%] | fraction unbound [13] | EC50 [19] [µM] | Emax (PXR (NR1I2)) [%] | further results |
| --- | --- | --- | --- | --- | --- | --- | --- | --- | --- | --- | --- | --- | --- | --- | --- | --- |
| Cc1nnc(-c2ccc(-c3cc(F)c(F)c4c3C(=O)N([C@H](C3CC3)C(C)(C)O)C4)cc2)o1 | 3.7 | 17 | 17 | 0.14 | 13 | 0.1 | 57 | 36 | 11 | 0.021 | 169 | 64 | 0.05 |  |  |  |
| Cc1nnc(-c2ccc(-c3cc(F)cc4c3C(=O)N([C@H](C3CC3)C(C)(C)O)C4)cc2)o1 |  | 21 | 12 | 0.2 | 19 |  |  |  | 10 | 0.026 |  | 100 | 0.046 | 25 | 75 | bioavailability [14]: 38%; MRT [15]: 2.3 h; Vdu [16]: 16 L/kg; CL [17]: 120 mL/min/kg; CL/F [18]: 3 mL/min/kg |
| Cc1nnc(-c2ccc(-c3cccc4c3C(=O)N([C@H](C3CC3)C(C)(C)O)C4)cc2)o1 | 3 |  |  | 0.1 | 15 | 0.5 | 100 | 36 |  | 0.013 | 211 |  | 0.032 | 29 | 89 | bioavailability [20]: 81%; CL [21]: 13 mL/min/kg; logD [22]: 2.3; MRT [23]: 8.6 h; Vdu [24]: 9.9 L/kg |
| CN1Cc2cc(-c3cccc4c3C(=O)N([C@H](C3CC3)C(C)(C)O)C4)ccc2C1=O |  |  |  |  |  |  |  |  |  |  |  |  |  | > 30 | 11 |  |
| CCOc1ccccc1C(=O)Nc1cccc2c1C(=O)N(CC1CC1)C2 |  |  |  |  |  |  |  |  |  |  |  |  |  | 4.3 | 81 | MRT [25]: 1.4 h |
| Cc1nnc(-c2ccc(-c3c(F)ccc4c3C(=O)N([C@H](C3CC3)C(C)(C)O)C4)cc2)o1 |  |  |  |  |  |  |  |  |  |  |  |  |  | 5.2 | 100 |  |
| Cc1nnc(-c2ccc(-c3c(F)c(F)cc4c3C(=O)N([C@H](C3CC3)C(C)(C)O)C4)cc2)o1 | 5.7 | 11 | 7.1 | 0.2 | 33 | 0.2 | 36 | 10 | 10 | 0.038 | 30 | 75 | 0.098 | 6.1 | 100 |  |
| Cc1nnc(-c2ccc(-c3c(F)cc(F)c4c3C(=O)N([C@@H](C(C)(C)O)C(F)(F)F)C4)cc2)o1 |  |  |  |  |  |  |  |  |  |  |  |  |  | 14 | 100 |  |
| Cc1nnc(-c2ccc(-c3c(F)c(F)cc4c3C(=O)N([C@@H](C(C)(C)O)C(F)(F)F)C4)cc2)o1 | 9.9 | 23 | 14 | 0.11 | 4.5 | 0.4 | 83 | 18 | 11 | 0.037 | 30 | 79 | 0.067 | 12 | 80 | logD [22]: 2.7 |
| Cc1nnc(-c2ccc(-c3ccc(F)c4c3C(=O)N([C@H](C3CC3)C(C)(C)O)C4)cc2)o1 |  |  |  |  |  |  |  |  |  |  |  |  |  | 8.9 | 97 |  |
| Cc1nnc(-c2ccc(-c3c(F)cc(F)c4c3C(=O)N([C@H](C3CC3)C(C)(C)O)C4)cc2)o1 |  |  |  |  |  |  |  |  |  |  |  |  |  | 4.6 | 100 |  |
